Laboratory results as given in ChEMBL document CHEMBL2150955, “Design, synthesis and evaluation of N-(substituted benzothiazol-2-yl)amides as anticonvulsant and neuroprotective” (Eur J Med Chem, 2012).
Active and inactive are the calls of the source. The rule behind the calls is not given here.

Assays:
Mus musculus [1] = assay: CNS depressant activity in mouse assessed as immobility time at 100 mg/kg, ip measured 60 mins post dose by porsolt's swimming pool test; format: organism-based; parameters: dose 100 mg/kg, route intraperitoneal; conditions: in vivo, 1 h
Outline: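 Behavioral depression was measured by Porsolt's swim test in albino mice of either sex. Immobility time (s) was recorded 24 h before as the control and again 60 min after treatment. Values are mean ± SEM of six mice, compared with Student's t test.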

Mus musculus [2] = assay: Anticonvulsant activity in mouse assessed as protection against subcutaneous pentylenetetrazol-induced seizures at 300 mg/kg, ip after 0.5 hrs; format: functional, organism-based; parameters: dose 300 mg/kg
Outline: (§1)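 Albino mice of either sex (25-30 g), housed under standard conditions with free access to pellet diet and water. Compounds given at 30, 100 and 300 mg/kg (n = 6). MES and scPTZ seizures were read at 0.5 h and 4 h. The value recorded is the minimum dose protecting half or more of the mice; 300 mg/kg is the maximum dose.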

Mus musculus [3] = assay: Neurotoxicity in mouse assessed as minimal motor impairment at 300 mg/kg, ip after 0.5 hrs by rotarod test; format: toxicity, organism-based; parameters: dose 300 mg/kg, route intraperitoneal; conditions: in vivo
Outline: (§2)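 Albino mice of either sex (25-30 g) received 30, 100 or 300 mg/kg (n = 6). Neurological deficit was assessed on the rotarod at 0.5 h and 4 h. The value recorded is the minimum dose producing neurotoxicity in half or more of the mice; 300 mg/kg is the maximum dose.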

Mus musculus [4] = assay: Anticonvulsant activity in ip dosed mouse assessed as compound concentration causing protection against maximal electroshock-induced seizures in half or more test animals after 0.5 hrs; format: functional; conditions: read-out: MED; outline: as §1
Mus musculus [5] = assay: Anticonvulsant activity in ip dosed mouse assessed as compound concentration causing protection against maximal electroshock-induced seizures in half or more test animals after 4 hrs; format: functional; conditions: read-out: MED; outline: as §1
Mus musculus [6] = assay: Anticonvulsant activity in mouse assessed as protection against subcutaneous pentylenetetrazol-induced seizures at 300 mg/kg, ip after 4 hrs; format: functional, organism-based; parameters: dose 300 mg/kg; outline: as §1
Mus musculus [7] = assay: Neurotoxicity in mouse assessed as minimal motor impairment at 300 mg/kg, ip after 4 hrs by rotarod test; format: toxicity, organism-based; parameters: dose 300 mg/kg, route intraperitoneal; conditions: in vivo; outline: as §2
Mus musculus [8] = assay: Anticonvulsant activity in ip dosed mouse assessed as compound concentration causing protection against subcutaneous pentylenetetrazol-induced seizures in half or more test animals after 4 hrs; format: functional; conditions: read-out: MED; outline: as §1
Mus musculus [9] = assay: Anticonvulsant activity in mouse assessed as protection against maximal electroshock-induced seizures at 300 mg/kg, ip after 0.5 hrs; format: functional, organism-based; parameters: dose 300 mg/kg; outline: as §1
Mus musculus [10] = assay: Neurotoxicity in ip dosed mouse assessed as minimal motor impairment after 0.5 hrs by rotarod test; format: toxicity, organism-based; conditions: in vivo; outline: as §2
Mus musculus [11] = assay: Neurotoxicity in ip dosed mouse assessed as minimal motor impairment after 4 hrs by rotarod test; format: toxicity, organism-based; conditions: in vivo; outline: as §2
Mus musculus [12] = assay: Anticonvulsant activity in ip dosed mouse assessed as compound concentration causing protection against subcutaneous pentylenetetrazol-induced seizures in half or more test animals after 0.5 hrs; format: functional; conditions: read-out: MED; outline: as §1
Mus musculus [13] = assay: Anticonvulsant activity in ip mouse assessed as protection against subcutaneous pentylenetetrazol-induced seizures; format: functional
Outline: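 This is the Phase II quantitation in albino mice of either sex (25-30 g). […] TD50 came from the rotarod test, read 30 min after dosing. The protective index is TD50/ED50.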

Mus musculus [14] = assay: Anticonvulsant activity in mouse assessed as protection against maximal electroshock-induced seizures at 300 mg/kg, ip after 4 hrs; format: functional, organism-based; parameters: dose 300 mg/kg; outline: as §1
Mus musculus [15] = assay: Neuroprotective activity in acrylamide-intoxicated mouse assessed as reduction in brain malonaldehyde level at 50 mg/kg, ip dosed 3 days/week for 3 weeks administered 10 mins before acrylamide challenge by TBARS detection assay; format: functional, organism-based; parameters: dose 50 mg/kg
Outline: (§3)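 Mice were given acrylamide to induce brain degeneration, with compound administered 10 min before the acrylamide. Brain MDA (lipid peroxidation) and LDH activity were measured against controls. Values are mean ± SEM of six animals, compared with Student's t test.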

Mus musculus [16] = assay: Neuroprotective activity in acrylamide-intoxicated mouse assessed as reduction in brain LDH level at 50 mg/kg, ip dosed 3 days/week for 3 weeks administered 10 mins before acrylamide challenge by spectrophotometry; format: functional, organism-based; parameters: dose 50 mg/kg; outline: as §3
Mus musculus [17] = assay: Hepatotoxicity in mouse assessed as effect on SGOT level at 30 mg/kg, po after 2 weeks relative to control; format: toxicity, organism-based; parameters: dose 30 mg/kg, route oral; conditions: in vivo, 336 h
Outline: (§4)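 Serum SGOT, SGPT, alkaline phosphatase, total albumin and total protein were measured in treated mice against controls (n = 6). Data were analysed by ANOVA followed by Student's t test.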

Mus musculus [18] = assay: Hepatotoxicity in mouse assessed as effect on SGPT level at 30 mg/kg/day, po dosed for 2 weeks relative to control; format: toxicity, organism-based; parameters: route oral; conditions: in vivo, 336 h; outline: as §4
Mus musculus [19] = assay: Hepatotoxicity in mouse assessed as effect on alkaline phosphatase level at 30 mg/kg/day, po dosed for 2 weeks relative to control; format: toxicity, organism-based; parameters: route oral; conditions: in vivo, 336 h; outline: as §4
Mus musculus [20] = assay: Hepatotoxicity in mouse assessed as effect on total albumin level at 30 mg/kg/day, po dosed for 2 weeks relative to control; format: toxicity, organism-based; parameters: route oral; conditions: in vivo, 336 h; outline: as §4
Mus musculus [21] = assay: Hepatotoxicity in mouse assessed as effect on total protein level at 30 mg/kg/day, po dosed for 2 weeks relative to control; format: toxicity, organism-based; parameters: route oral; conditions: in vivo, 336 h; outline: as §4
Mus musculus [22] = assay: Anticonvulsant activity in ip dosed mouse assessed as protection against maximal electroshock-induced seizures; format: functional
Mus musculus [23] = assay: Hepatotoxicity in mouse assessed as hepatocytes degeneration at 30 mg/kg/day, po dosed for 2 weeks by Harris haematoxylin-eosin staining based […] microscopic analysis relative to control; format: toxicity, organism-based, Hepatocyte; parameters: route oral; conditions: 336 h
Mus musculus [24] = assay: Hepatotoxicity in mouse assessed as morphological changes in hepatic parenchyma at 30 mg/kg/day, po dosed for 2 weeks by Harris haematoxylin-eosin staining based […] microscopic analysis relative to control; format: toxicity, organism-based; parameters: route oral; conditions: in vivo, 336 h
Mus musculus [25] = assay: Increase in GABA level in mouse brain at 30 mg/kg, po dosed for 7 days by spectrophotometry relative to control; format: functional
[26] = Neurotoxicity in ip dosed mouse after 30 mins by rotarod test; format: toxicity, organism-based; conditions: in vivo
Mus musculus [27] = species: Mus musculus; assay: Protective index, ratio of TD50 for mouse to ED50 for anticonvulsant activity in mouse by maximal electroshock-seizure test; format: functional
Mus musculus [28] = assay: Protective index, ratio of TD50 for mouse to ED50 for anticonvulsant activity in mouse by subcutaneous pentylenetetrazol-induced seizure test; format: functional
Mus musculus [29] = assay: Hepatotoxicity in mouse assessed as liver necrosis at 30 mg/kg/day, po dosed for 2 weeks by Harris haematoxylin-eosin staining based […] microscopic analysis relative to control; format: toxicity, organism-based; parameters: route oral; conditions: in vivo, 336 h
Mus musculus [30] = assay: Hepatotoxicity in mouse assessed as hepatic inflammation at 30 mg/kg/day, po dosed for 2 weeks by Harris haematoxylin-eosin staining based […] microscopic analysis relative to control; format: toxicity, organism-based; parameters: route oral; conditions: in vivo, 336 h

SMILES	Time (Mus musculus [1]) [s]	Activity (Mus musculus [2])	Activity (Mus musculus [3])	minimal effective dose (Mus musculus [4]) [mg/kg]	minimal effective dose (Mus musculus [5]) [mg/kg]	Activity (Mus musculus [6])	Activity (Mus musculus [7])	minimal effective dose (Mus musculus [8]) [mg/kg]	Activity (Mus musculus [9])	MTC (Mus musculus [10]) [mg/kg]	MTC (Mus musculus [11]) [mg/kg]	minimal effective dose (Mus musculus [12]) [mg/kg]	other results
O=C(Nc1nc2ccc(F)cc2s1)c1ccccc1C(=O)c1ccccc1	147.3	inactive			100			300	inactive	300	300		
COc1ccc2nc(NC(=O)c3ccccc3C(=O)c3ccccc3)sc2c1	177		Non-toxic		100		Non-toxic	300	inactive			300	
CCCC(CCC)C(=O)[O-].[Na+] [VALPROATE SODIUM]													ED50 (Mus musculus [13]): 149 mg/kg
O=C(CCC(=O)c1ccccc1)Nc1nc2ccc([N+](=O)[O-])cc2s1	166.1	inactive	Non-toxic	300		inactive					300		Activity (Mus musculus [14]): inactive
O=C(Nc1nc2ccc(Br)cc2s1)c1ccccc1C(=O)c1ccccc1	179.1	inactive		300		inactive				300	300		Activity (Mus musculus [14]): inactive
O=C(Nc1nc2cc(Cl)c(F)cc2s1)c1ccccc1C(=O)c1ccccc1	158.1	inactive		300	300	inactive				300	300		
CC(=O)c1ccc2nc(NC(=O)c3ccccc3C(=O)c3ccccc3)sc2c1	172.3	inactive	Non-toxic		300		Non-toxic	300	inactive				
NC(=O)N1c2ccccc2C=Cc2ccccc21 [CARBAMAZEPINE]	179.5			30	100			300		100	300	100	ED50 (Mus musculus [22]): 8.8 mg/kg; ED50 (Mus musculus [13]): > 100 mg/kg
Cc1ccc2nc(NC(=O)c3ccccc3C(=O)c3ccccc3)sc2c1	180		Non-toxic	300		inactive	Non-toxic					300	Activity (Mus musculus [14]): inactive
O=C(Nc1nc2ccc(Cl)cc2s1)c1ccccc1C(=O)c1ccccc1	157	inactive	Non-toxic		100		Non-toxic	300	inactive				
O=C(Nc1nc2ccc([N+](=O)[O-])cc2s1)c1ccccc1C(=O)c1ccccc1	154.3	inactive		300		inactive				300	300		Activity (Mus musculus [14]): inactive
O=C1NC(=O)C(c2ccccc2)(c2ccccc2)N1 [PHENYTOIN]		inactive		30	30	inactive				100	100		ED50 (Mus musculus [13]): > 300 mg/kg

Second part, led by results:

Time (Mus musculus [1]) [s]	SMILES	Activity (Mus musculus [2])	Activity (Mus musculus [3])	minimal effective dose (Mus musculus [4]) [mg/kg]	minimal effective dose (Mus musculus [5]) [mg/kg]	Activity (Mus musculus [6])	Activity (Mus musculus [7])	minimal effective dose (Mus musculus [8]) [mg/kg]	Activity (Mus musculus [9])	MTC (Mus musculus [10]) [mg/kg]	MTC (Mus musculus [11]) [mg/kg]	minimal effective dose (Mus musculus [12]) [mg/kg]	other results
146.6	O=C(CCC(=O)c1ccccc1)Nc1nc2cc(Cl)c(F)cc2s1	inactive	Non-toxic	300	300	inactive	Non-toxic						
168.3	CC(=O)c1ccc2nc(NC(=O)CCC(=O)c3ccccc3)sc2c1	inactive	Non-toxic		100		Non-toxic	300	inactive				
134.5	O=C(CCC(=O)c1ccccc1)Nc1nc2ccc(Cl)cc2s1		Non-toxic	300	300		Non-toxic	300				300	Activity (Mus musculus [15]): Active; Activity (Mus musculus [16]): Active; Activity (Mus musculus [17]): Non-toxic; Activity (Mus musculus [18]): Non-toxic; Activity (Mus musculus [19]): Non-toxic; Activity (Mus musculus [20]): Non-toxic; Activity (Mus musculus [21]): Non-toxic
162	O=C(CCC(=O)c1ccccc1)Nc1nc2ccc(Br)cc2s1	inactive	Non-toxic		300	inactive			inactive		300		
160	O=C(CCC(=O)c1ccccc1)Nc1nc2ccc(F)cc2s1	inactive	Non-toxic		300	inactive	Non-toxic		inactive				
135.6	COc1ccc2nc(NC(=O)CCC(=O)c3ccccc3)sc2c1		Non-toxic	30	30		Non-toxic	100				100	Activity (Mus musculus [23]): Non-toxic; Activity (Mus musculus [24]): Non-toxic; fold change (FC) (Mus musculus [25]): 1.8; Activity (Mus musculus [15]): Active; Activity (Mus musculus [16]): Active; ED50 (Mus musculus [22]): 41 mg/kg; ED50 (Mus musculus [13]): 85.2 mg/kg; TD50 at 0.5 h [26]: 348 mg/kg; Ratio TD50/ED50 (Mus musculus [27]): 8.4; Ratio TD50/ED50 (Mus musculus [28]): 4; Activity (Mus musculus [17]): Non-toxic; Activity (Mus musculus [18]): Non-toxic; Activity (Mus musculus [19]): Non-toxic; Activity (Mus musculus [20]): Non-toxic; Activity (Mus musculus [21]): Non-toxic; Activity (Mus musculus [29]): Non-toxic; Activity (Mus musculus [30]): Non-toxic
130	Cc1ccc2nc(NC(=O)CCC(=O)c3ccccc3)sc2c1		Non-toxic	100	100		Non-toxic	300				300	Activity (Mus musculus [15]): Active; Activity (Mus musculus [16]): Active; Activity (Mus musculus [17]): Non-toxic; Activity (Mus musculus [18]): Non-toxic; Activity (Mus musculus [19]): Non-toxic; Activity (Mus musculus [20]): Non-toxic; Activity (Mus musculus [21]): Toxic
